# An excerpt weighted towards active compounds, which were near 2.6% of everything screened.
# rRNA inh HTS: inhibits bacterial ribosomal RNA function over humanized ribosomes; E. coli WT GFP vs humanized-ribosome RFP mutants, fluorescence, 24 h; hits give low values; DMSO median 0, no signal -100; GFP signal change (wild-type ribosome), % (concentration not given with the values); 350,000 tested, 1.6% active; AID 720706;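 active = significant combined selectivity score with lowered wild-type GFP, culture density cut under 30%, mutant RFP and density less affected; inactive = any of these conditions unmet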
# Vif inh: inhibitors of HIV Vif; HEK293T cells, Vif self-association by quenched fluorescence, imaging, 24 h; inhibition, % at 7.49 µM; 340,000 tested, 0.35% active; in the data active = inhibition above about 50%, passing the limit was not always enough
# S100A4 MyoIIA: blocks human S100A4 binding to myosin IIA peptide. P26447. S100A4/TAMRA-MyoIIA peptide fluorescence polarization. inhibition, % at 10.7 µM. 360,000 tested, 0.14% active. AID 652163;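 active = mean inhibition of at least 70% across replicates, with every replicate also reaching that level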
# Target sequence (P26447 whole entry, looked up): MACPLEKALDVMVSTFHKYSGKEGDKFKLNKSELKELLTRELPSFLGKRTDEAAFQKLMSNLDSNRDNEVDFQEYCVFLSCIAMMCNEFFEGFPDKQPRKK
#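 incubation = readout 5 min after mixing, signal stable up to 60 min | system = S100A4 monomer protein | buffer or medium = HEPES pH 7.2 with CaCl2, KCl, NaCl, DTT, Triton | benchmarks = neutral control DMSO, positive control TFP | also added = fluorescent myosin IIA peptide, 5 nM | compound dosing = one concentration per compound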
# Env fusion inh: inhibitors of HIV Env-mediated cell fusion. HeLa-JRFL Env/CEM21 cell fusion, luciferase. AID 651610. 360,000 tested, 1.1% active. inhibition, % at 12.3 µM;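 active = mean replicate inhibition score of at least 50 and every replicate individually at or above 50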;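 note: 0% = plate neutral controls and 100% = maraviroc near 300 nM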
# FN deposition inh: fibronectin deposition inhibition. AH1F fibroblasts, Alexa488-fibronectin deposition fluorescence, overnight. inhibition, % at 12.6 µM. 350,000 tested, 0.086% active;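 active = mean inhibition across replicates of 30% or more, regardless of how many single replicates reach that level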;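 note: positive control wells lacked labelled fibronectin entirely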
#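 Material: AH1F fibroblasts assembling fluorescent fibronectin matrix; amount: 10000 AH1F cells/well; medium: DMEM, 2% serum; reagent: Alexa488-fibronectin, 24 nM final in well; dosing: single compound dose, delivered by pin transfer; incubation: 1 h adhesion, overnight exposure; detection: fluorescence after three HBSS washes, excitation 485 nm, emission 525 nm; measure: fibronectin deposition inhibition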
# miR-122 sensor: inhibitors of miR-122 in Huh7 cells | activation (reporter increase), % at 12.5 µM | Huh7 miR-122 Renilla luciferase sensor, 48 h; neutral wells = 0, positive control = 100 | 340,000 tested, 0.3% active;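 active = mean replicate activation score at least 90 and every replicate individually at or above 90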;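 note: higher luciferase means less miR-122 activity so hits act as miR-122 inhibitors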
# Active calls of the source: *; ? = inconclusive; . = no result given; + = active, no number; [ ] = remark or other dose.
SMILES,rRNA inh HTS,Vif inh,S100A4 MyoIIA,Env fusion inh,FN deposition inh,miR-122 sensor
CC(=O)Nc1ccc(NC(=O)C(C)OC(=O)C23CC4CC(CC(Cl)(C4)C2)C3)cc1 (stereo unspecified),-26*,-5,1,.,-23,-9
C[C@H](CO)N1C[C@H](C)[C@H](CN(C)S(=O)(=O)c2cn(C)cn2)Oc2c(NC(=O)NC3CCCCC3)cccc2C1=O,-2,.,6,.,8,-3[16.7 µM]
C#CCOCCOCCOCCNc1nc(N2CCN(C(=O)CCCCCCCCCCNC(=O)[C@H]([C@@H](C)CC)n3cc(CCCCN=C(N)N)nn3)CC2)nc(N2CCN(C(=O)CCCCCCCCCCNC(=O)[C@@H]([C@H](C)O)n3cc(C)nn3)CC2)n1,-40*,-3,-13,.,.,-5
Cc1noc(C)c1NC(=O)Nc1ccc2c(c1)C(=O)N([C@H](C)CO)C[C@@H](C)[C@@H](CN(C)C(=O)Nc1ccc(C(F)(F)F)cc1)OCCCC[C@@H](C)O2,2,.,-9,-2[16.7 µM],4,-4[16.7 µM]
Cc1ccc(SCCNC(=O)/C=C/c2ccccc2Cl)cc1,-24*,-5,9,.,.,.
O=C(Nc1ccc(Cl)cc1)N[C@@H]1CC[C@@H](CCNC(=O)c2cc(Cl)cc(Cl)c2)O[C@H]1CO,-3,.,?,.,11,.
O=C(C[C@@H]1CC[C@@H]2[C@H](COC[C@H](O)CN2C(=O)Nc2ccc(Cl)c(Cl)c2)O1)NC1CCC1,-57,.,2,-17[16.7 µM],-8,-3[16.7 µM]
CC[C@@]12C(=O)N(c3cccc(Br)c3)C(=O)N1[C@H](c1ccc(F)cc1)[C@@H]1C(=O)N(C3CCCCC3)C(=O)[C@@H]12,17,-1,-4,93*,-17,-7
N#C/C(C(N)=O)=C1/SC(Cc2ccc(F)cc2)C(=O)N1c1ccccc1 (stereo unspecified),-6,2,-7,25,4,.
O=[N+]([O-])c1cccc(NC(=S)NCc2ccncc2)c1,5,3,-11,38,-19,.
C[C@@H]1CN([C@H](C)CO)C(=O)c2cc(NC(=O)c3ccncc3)ccc2O[C@@H]1CN(C)S(=O)(=O)c1cccs1,0,.,-57,.,0,25[16.7 µM]
ClC1(Cl)CC1CSc1nnc(-c2ccncc2)o1 (stereo unspecified),-19*,-2,-4,2,6,-9
Oc1ccc(/C=N/N=C/c2ccc(O)c(O)c2)cc1O,9,72*,-3,-4,-2,-23
O=C(CN1CCOCC1)N1CCCCN2[C@H](CO)[C@H](c3ccc(C#Cc4ccccc4)cc3)[C@@H]2C1,12,.,3,.,.,58[16.7 µM]
COC(=O)CC1(c2ccccc2)C(=O)c2ccccc2C1=O,-17,8,-4,.,.,-6
COCC(=O)Nc1ccc2c(c1)[C@@H]1C[C@@H](CC(=O)N3CCOCC3)O[C@@H](CO)[C@@H]1O2,2,.,86*,-2[16.7 µM],-9,0[16.7 µM]
CCO[C@@H]1OC(C(=O)N2CCN(C)CC2)=C[C@H](c2ccccc2)[C@H]1CCCO,.,.,12,1[16.7 µM],.,.
COc1ccc(N2CCN(C(=O)c3cc4c(-c5cccc(OC)c5)nn(C)c4s3)CC2)cc1,.,-5,.,15,-16,-3
COc1cccc(-c2cc(=O)c3cc(NC(=O)c4ccccc4)ccc3[nH]2)c1,7,194*,2,-345,20,.
CSc1nc2ccccc2cc1/C=C(\C#N)c1cccc(Cl)c1,.,63*,.,.,.,3
O=C(CC1SC(N2CCCCC2)=NC1=O)Nc1cccc(C(=O)NCc2ccc(F)cc2)c1 (stereo unspecified),2,-11,-6,-6,-7,-7
CC(=NNc1nc2ccccc2o1)c1cc2ccccc2cn1,-22*,36,1,29,9,.
CC(=O)Nc1ccc(/C=C/c2ccc3cccc([N+](=O)[O-])c3n2)cc1,-16*,2,4,-50,10,9
C#CCOCCOCCOCCNc1nc(N2CCN(C(=O)CCCCCCCCCCNC(=O)[C@H](CCCCN)n3cc(CCO)nn3)CC2)nc(N2CCN(C(=O)CCCCCCCCCCNC(=O)[C@H](CCCCN)n3cc(CCCC(=O)O)nn3)CC2)n1,-40*,-1,1,-21,3,4
O=C(C[C@H]1CC[C@@H]2[C@H](COC[C@@H](O)CN2CC2CCCCC2)O1)NCc1ccc(Cl)cc1,0,.,-3,.,-12,4[16.7 µM]
C[C@H](CO)N1C[C@H](C)[C@H](CN(C)Cc2ccc(C(=O)Nc3ccccc3N)cc2)Oc2ccc(NC(=O)Cn3cnnn3)cc2CC1=O,1,.,0,.,.,.
O=C(C[C@@H]1CC[C@H]2[C@@H](COC[C@@H](O)CN2Cc2ccc(Oc3ccccc3)cc2)O1)N1CCc2ccccc2C1,.,.,-6,21[16.7 µM],.,-7[16.7 µM]
